{"source": "paper PMC8092417", "about": "(Anti-cancer drugs, 2020)", "key": {"[1]": {"test_system": "TU-BcX-4IC cells", "test": "Phalloidin immunofluorescence with morphometric quantification", "assay_type": "cell-based, human", "conditions": "1 μM, 72 hours"}, "[2]": {"test_system": "TU-BcX-4IC cells", "test": "Crystal violet staining, cells remaining / viability dose-response", "assay_type": "cell-based, human", "conditions": "1 μM, 72 hours"}, "[3]": {"test_system": "TU-BcX-4IC M2 spheres", "test": "In vivo inoculation of pre-treated spheres, tumorigenesis and metastasis", "set-up": "species or system SCID/Beige mice", "conditions": "100,000 cells per injection", "outline": "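TU-BcX-4IC M2 spheres were pre-exposed to test compound (1 μM) or DMSO for 72 h under low attachment. Spheres were dissociated to single cells with TrypLE, and only trypan blue-excluding viable cells were used. 100,000 cells/injection went bilaterally into the mammary fat pad of SCID/Beige mice (5/group). Tumours were measured biweekly by caliper, then resected. Mice were killed 20 days later, and lungs and livers were formalin-fixed, paraffin-embedded and H&E-stained for metastases.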"}, "[4]": {"test_system": "TU-BcX-4IC PDX model", "test": "In vivo treatment of TU-BcX-4IC implants, tumor growth and metastasis", "set-up": "species or system SCID/Beige mice", "conditions": "25 mg/kg bid intraperitoneally, 15 days, vs DMSO vehicle", "outline": "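Female SCID/Beige mice (5/group) received bilateral mammary fat pad implants of TU-BcX-4IC tumour pieces (3 × 3 mm). Twice-daily intraperitoneal dosing with test compound or DMSO vehicle began 24 h after implantation. At sacrifice, lungs and livers were formalin-fixed, paraffin-embedded, sectioned and H&E-stained. Lesion area and number per section were quantified.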"}, "[5]": {"test_system": "MDA-MB-231 cells", "test": "Crystal violet staining, cells remaining / viability dose-response", "assay_type": "cell-based, human", "outline": "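Cells were plated at 5,000/well in 5% charcoal-stripped DMEM for 48 h, then exposed to test compound or DMSO vehicle for 72 h at 37 °C, 5% CO2. They were fixed with glutaraldehyde for 20 min and stained for 20 min with 0.1% crystal violet in 90% methanol. After overnight drying, cells were lysed in 33% acetic acid and read at 620 nm. Signal was normalized to DMSO and plotted as dose-response.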"}, "[6]": {"test_system": "PDX organoids (PDX-Os) created from TU-BcX-4IC", "test": "Live/dead fluorescence stain of patient-derived organoids", "assay_type": "cell-based", "conditions": "1 μM, 72 hours, Calcein-AM/EthD-III", "outline": "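Explants (2 × 2 mm) from passaged TU-BcX-4IC tumours were grown out for 7 days in 3D culture, giving mixed tumour and stromal cells. Organoids were moved to ultra-low-attachment spheroid wells and exposed to test compound or DMSO for 72 h. They were then stained with Calcein-AM (2 μM, live) and EthD-III (5 μM, dead) and imaged by confocal microscopy, 5 images per well.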"}, "[7]": {"test_system": "MDA-MB-231 M2 spheres", "test": "Mammosphere formation and area quantification", "assay_type": "cell-based, human", "conditions": "MDA-MB-231, 7 days treatment", "outline": "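MDA-MB-231 cells were seeded at 1,000/well in low-attachment wells in serum-free F12/DMEM plus B-27 and allowed 24 h to form spheres. Spheres were then treated with test compound or DMSO for one week, re-dosed every three days. Imaging was at 40X or 100X. Sphere length and width were measured, area was calculated, and values were compared with DMSO controls.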"}, "[8]": {"molecular_target": "PLK1 (Homo sapiens, UniProt P53350)", "sequence (P53350 whole entry)": "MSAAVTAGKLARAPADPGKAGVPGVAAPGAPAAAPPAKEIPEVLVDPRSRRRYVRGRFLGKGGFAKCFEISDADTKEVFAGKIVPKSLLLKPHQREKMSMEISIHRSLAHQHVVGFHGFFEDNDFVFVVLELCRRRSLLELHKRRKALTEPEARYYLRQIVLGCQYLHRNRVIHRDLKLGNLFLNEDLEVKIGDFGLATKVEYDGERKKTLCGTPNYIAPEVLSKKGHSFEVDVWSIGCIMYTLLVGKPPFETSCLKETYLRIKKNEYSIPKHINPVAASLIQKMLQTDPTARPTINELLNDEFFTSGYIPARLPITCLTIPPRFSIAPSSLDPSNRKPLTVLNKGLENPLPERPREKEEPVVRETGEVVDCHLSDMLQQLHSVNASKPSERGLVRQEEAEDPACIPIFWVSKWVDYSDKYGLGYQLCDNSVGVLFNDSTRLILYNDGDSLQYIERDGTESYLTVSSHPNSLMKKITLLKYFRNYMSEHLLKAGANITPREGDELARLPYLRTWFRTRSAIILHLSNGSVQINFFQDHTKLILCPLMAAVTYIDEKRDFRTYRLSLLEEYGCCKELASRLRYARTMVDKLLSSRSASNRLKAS", "test": "Kinase inhibition assay", "assay_type": "biochemical", "conditions": "1 μM"}, "[9]": {"molecular_target": "PDGFRB (Homo sapiens, UniProt P09619)", "sequence (P09619 33-1106)": "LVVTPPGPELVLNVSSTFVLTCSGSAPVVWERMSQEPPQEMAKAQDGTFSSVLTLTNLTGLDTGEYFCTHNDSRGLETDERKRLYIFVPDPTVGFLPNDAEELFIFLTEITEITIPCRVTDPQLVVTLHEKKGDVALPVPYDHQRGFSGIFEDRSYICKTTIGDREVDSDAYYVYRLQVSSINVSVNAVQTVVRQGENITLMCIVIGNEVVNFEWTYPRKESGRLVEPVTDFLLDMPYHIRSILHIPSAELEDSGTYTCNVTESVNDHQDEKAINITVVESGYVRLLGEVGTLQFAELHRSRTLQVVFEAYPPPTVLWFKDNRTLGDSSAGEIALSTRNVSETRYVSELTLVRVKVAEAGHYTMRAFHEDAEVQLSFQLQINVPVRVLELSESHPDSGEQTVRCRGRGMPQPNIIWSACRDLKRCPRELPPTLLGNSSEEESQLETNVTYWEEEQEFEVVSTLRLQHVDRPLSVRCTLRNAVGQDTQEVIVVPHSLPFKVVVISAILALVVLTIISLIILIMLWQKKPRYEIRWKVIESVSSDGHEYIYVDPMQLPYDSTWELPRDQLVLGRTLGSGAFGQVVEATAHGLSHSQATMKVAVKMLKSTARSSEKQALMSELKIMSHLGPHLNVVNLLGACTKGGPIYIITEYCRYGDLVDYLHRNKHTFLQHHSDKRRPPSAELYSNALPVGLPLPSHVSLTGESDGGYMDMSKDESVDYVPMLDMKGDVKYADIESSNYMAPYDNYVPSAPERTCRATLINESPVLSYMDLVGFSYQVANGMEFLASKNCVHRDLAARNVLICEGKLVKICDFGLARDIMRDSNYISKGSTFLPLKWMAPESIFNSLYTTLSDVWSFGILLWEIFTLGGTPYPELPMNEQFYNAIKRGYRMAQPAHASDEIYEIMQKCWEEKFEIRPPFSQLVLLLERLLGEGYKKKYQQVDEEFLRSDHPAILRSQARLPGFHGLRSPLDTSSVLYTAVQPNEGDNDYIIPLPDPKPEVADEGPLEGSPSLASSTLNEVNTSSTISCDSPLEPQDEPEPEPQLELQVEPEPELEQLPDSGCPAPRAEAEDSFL", "test": "Kinase inhibition assay", "assay_type": "biochemical", "conditions": "1 μM"}, "[10]": {"conditions": "TU-BcX-4IC M2 spheres pre-treated 1 μM 72 hours"}}}
{"smiles": "C[C@@H](Oc1cc(-n2cnc3ccc(NC(=O)NC(C)(C)C)cc32)sc1C(N)=O)c1ccccc1Cl", "note": "[GSK346294A]", "values": [{"measurement": "Nuclear area fraction", "setting": "[1]", "result": "most significantly reduced nuclear area fraction"}, {"measurement": "Total cell area", "setting": "[1]", "result": "largest overall areas"}, {"measurement": "Number of cells remaining compared to DMSO controls", "setting": "[2]", "result": "decreased the number of cells remaining"}, {"measurement": "Area of liver metastases", "setting": "[3]; [10]", "result": "did not suppress"}, {"measurement": "Area of lung metastasis", "setting": "[3]; [10]", "result": "suppressed area of lung metastasis"}, {"measurement": "Total number of lung lesions", "setting": "[3]; [10]", "result": "significantly suppresses total number of lesions"}, {"measurement": "Tumor formation of pre-treated spheres", "setting": "[3]; [10]", "result": "significantly suppressed tumor formation"}, {"measurement": "Number of liver metastases", "setting": "[3]; TU-BcX-4IC MS2 spheres pre-treated 1 μM 72 hours", "result": "did not suppress"}, {"measurement": "Area of liver metastases per section", "setting": "[4]", "result": "minimally suppressed the area of liver metastases"}, {"measurement": "Area of lung metastases per section", "setting": "[4]", "result": "did not affect the area of lung metastases"}, {"measurement": "Growth of the primary tumor", "setting": "[4]", "result": "did not affect growth of the tumor"}, {"measurement": "Metastasis to lungs and livers, overall", "setting": "[4]", "result": "did not effectively suppress metastasis"}, {"measurement": "Number of liver metastases per section", "setting": "[4]", "result": "minimally suppressed"}, {"measurement": "Number of metastases per lung section", "setting": "[4]", "result": "minimally reduce the overall number of metastases per lung section"}, {"measurement": "IC50", "setting": "[5]; Homo sapiens, MDA-MB-231, 72 h, read-out: IC-50, number of cells remaining", "result": 50, "unit": "µM"}, {"measurement": "Number of cells remaining compared to DMSO controls", "setting": "[5]; MDA-MB-231, 1 μM, 72 hours", "result": "decreased the number of cells remaining"}, {"measurement": "Cytotoxicity to PDX organoids", "setting": "[6]", "result": "not cytotoxic"}, {"measurement": "Sphere area", "setting": "[7]", "result": "significantly increased sphere area"}, {"measurement": "Activity against PLK1", "setting": "[8]", "result": "strong activity"}, {"measurement": "Activity against PDGFRB", "setting": "[9]", "result": "moderate activity"}]}
